Published values from different studies.

`NCC(=O)Nc1ccc(-n2nc(C(F)(F)F)cc2-c2ccc3c(ccc4ccccc43)c2)cc1` has a CL/F of 58.7 L/h/kg (mouse, plasma; oral, 80 mg/kg, single dose).
For `N=c1c2c(-c3ccccc3)c(-c3ccccc3)n(Cc3ccccc3)c2ncn1[C@H]1CC[C@H](O)CC1`, the Cmax was 0.0815 µg/mL (male beagle dog, plasma; oral, 1 mg/kg, single dose).
`CCC[C@@](N)(CO)CCc1ccc(OCCCCCC(C)C)cc1` gave a Cmax of 0.995 µM (dog, plasma; oral, 20 mg/kg, fed).
`Cl.Cl.O=C(CCN1CCCCC1)c1ccc(-c2ccc(C(=O)CCN3CCCCC3)cc2)cc1` has a Tmax of 37.8 min (Sprague-Dawley rat, plasma; oral, 25 mg/kg).
With `CN[C@H](CC(C)C)C(=O)N[C@H]1C(=O)N[C@@H](CC(N)=O)C(=O)N[C@H]2C(=O)NC3C(=O)N[C@H](C(=O)N[C@H](C(=O)NCCC[N+](C)(C)C)c4cc(O)cc(O)c4-c4cc3ccc4O)[C@H](O)c3ccc(c(Cl)c3)Oc3cc2cc(c3OC2OC(CO)C(O)[C@H](O)[C@@H]2O[C@H]2CC(C)(NCc3ccc(-c4ccc(Cl)cc4)cc3)[C@H](O)[C@H](C)O2)Oc2ccc(cc2Cl)[C@H]1O` (stereo partly drawn) the clearance was 0.12 L/h/kg (mouse, plasma; intravenous, 50 mg/kg).
For `C[C@]12CC[C@H](O)CC1=CC[C@@H]1[C@@H]2CC[C@]2(C)C(n3cnc4ccccc43)=CC[C@@H]12.Cl`, the C0 was 0.0983 µg/mL (mouse, plasma; intravenous, 1 mg/kg).
`O=C(Nc1cccnn1)N1CCN([C@@H]2CCOc3cc(C(F)(F)F)ccc32)CC1` has a Tmax of 49.8 min (male Sprague-Dawley rat, plasma; oral, 0.3 mg/kg).
`C[C@]12CC[C@H](n3ccnc3)CC1=CC[C@@H]1[C@@H]2CC[C@]2(C)C(n3cnc4ccccc43)=CC[C@@H]12.Cl.Cl` has a C0 of 0.603 µg/mL (male CD-1 mouse, plasma; intravenous, 1 mg/kg).
The clearance of `Cc1nc([C@@](C)(CC2CC2)NC(=O)c2cc(OCC(F)(F)F)c(C3CC3)cn2)no1` is reported as 0.708 L/h/kg (C57BL/6 mouse, plasma; intravenous).
For `CCN(CC)CCCC[C@H](NC(=O)[C@H](CC(C)C)NC(=O)[C@H](C)NC(=O)[C@H](Cc1ccccc1)NC(=O)c1ccc(C(C)(C)C)cc1)C(=O)N[C@@H](CO)C(=O)OC`, the C0 was 10.9 µg/mL (male Swiss mouse, blood; intravenous, 3 mg/kg).
With `Cc1nonc1Cn1nnc2c(N3CC[C@H](O)C3)nc(C(C)(C)C)nc21` the clearance was 1.79 L/h/kg (C57BL/6 mouse, plasma; intravenous).
For `Cc1cc(C)nc(Nc2ncc(C(=O)NCCc3c(C)[nH]c4ccccc34)cn2)c1`, the clearance was 0.6 L/h/kg (beagle dog, plasma; intravenous, 3 mg/kg).
